In ChEMBL document CHEMBL1165858, “Synthesis and biological evaluation of beta-chloro vinyl chalcones as inhibitors of TNF-alpha and IL-6 with antimicrobial activity” (Eur J Med Chem, 2010):
Converted amounts (≈) assume the structure as drawn. The source made the active and inactive calls. The rule behind the calls is not given here.

Tests used:
Klebsiella pneumoniae = assay: Antibacterial activity against Klebsiella pneumoniae NCIM 5082 after 24 hrs by disc diffusion method; type: functional; conditions: for MIC: Klebsiella pneumoniae, NCIM 5082, 24 h
Outline: (§1)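 Paper disc diffusion (6.25 mm Whatman no.1 discs, dry-heat sterilized at 140 °C for 1 h) loaded with compounds at different concentrations in DMSO. Discs were placed in triplicate on nutrient agar seeded with fresh bacterial culture and incubated at 37 °C for 24 h, with solvent and growth controls. Zones of inhibition (mm) and MIC, the concentration completely inhibiting growth, were recorded.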

Candida albicans [1] = assay: Antibacterial activity against Candida albicans NCIM 3100 after 72 hrs by disc diffusion method; type: functional; conditions: for MIC: Candida albicans, NCIM 3100, 72 h
Outline: (§2)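 Agar disc diffusion against fungi. Fungi were maintained on potato dextrose agar at (25 ± 2) °C for five days before use. Compounds were dissolved in DMSO (10 mg/mL initial solutions) and loaded on discs placed on freshly seeded plates alongside a solvent control disc. Plates were held at 4 °C for 24 h for diffusion, then incubated at 37 ± 5 °C for 72 h. Zones of inhibition (mm) and MICs were recorded.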

Escherichia coli = assay: Antibacterial activity against Escherichia coli NCIM 2065 after 24 hrs by disc diffusion method; type: functional; conditions: for MIC: Escherichia coli, NCIM 2065, 24 h; outline: as §1
THP-1 [2] = assay: Antiinflammatory activity in human THP1 cells assessed as inhibition of LPS-induced TNFalpha secretion at 10 uM treated 30 mins before LPS challenge measured after 24 hrs by ELISA relative to control; type: functional
Outline: (§3)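 THP-1 cells were grown in RPMI 1640 with 10% FBS and penicillin/streptomycin, then differentiated with PMA. Compound or vehicle (0.5% DMSO) was added for 30 min at 37 °C, followed by LPS (E. coli 0127:B8, final 1 µg/mL). After 24 h at 37 °C in 5% CO2, TNF-α and IL-6 in the supernatants were quantified by ELISA. Values are the mean of n = 2.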

Trichoderma viride = assay: Antibacterial activity against Trichoderma viride TT after 72 hrs by disc diffusion method; type: functional; conditions: for MIC: Trichoderma viride, TT, 72 h; outline: as §2
Penicillium chrysogenum = assay: Antibacterial activity against Penicillium chrysogenum NCIM 707 after 72 hrs by disc diffusion method; type: functional; conditions: for MIC: Penicillium chrysogenum, NCIM 707, 72 h; outline: as §2
[3] = Cytotoxicity against […] at 10 uM; type: cell-based
Staphylococcus aureus = assay: Antibacterial activity against Staphylococcus aureus NCIM 2120 after 24 hrs by disc diffusion method; type: functional; conditions: for MIC: Staphylococcus aureus, NCIM 2120, 24 h; outline: as §1
Aspergillus fumigatus = assay: Antibacterial activity against Aspergillus fumigatus NCIM 902 after 72 hrs by disc diffusion method; type: functional; conditions: for MIC: Aspergillus fumigatus, NCIM 902, 72 h; outline: as §2
Aspergillus niger = assay: Antibacterial activity against Aspergillus niger NCIM 545 after 72 hrs by disc diffusion method; type: functional; conditions: for MIC: Aspergillus niger, NCIM 545, 72 h; outline: as §2
THP-1 [4] = assay: Antiinflammatory activity in human THP1 cells assessed as inhibition of LPS-induced IL-6 secretion at 10 uM treated 30 mins before LPS challenge measured after 24 hrs by ELISA relative to control; type: functional; outline: as §3
Bacillus subtilis = assay: Antibacterial activity against Bacillus subtilis NCIM 2546 after 24 hrs by disc diffusion method; type: functional; conditions: for MIC: Bacillus subtilis, NCIM 2546, 24 h; outline: as §1
Proteus vulgaris = assay: Antibacterial activity against Proteus vulgaris NCIM 2813 after 24 hrs by disc diffusion method; type: functional; conditions: for MIC: Proteus vulgaris, NCIM 2813, 24 h; outline: as §1
Candida albicans [5] = assay: Antibacterial activity against Candida albicans NCIM 3100 at > 100 […] after 72 hrs by disc diffusion method; type: functional, organism-based

| Molecule | inhibition zone (IZ) (Klebsiella pneumoniae) | MIC (Klebsiella pneumoniae) | inhibition zone (IZ) (Candida albicans [1]) | inhibition zone (IZ) (Escherichia coli) | inhibition at 10 µM (THP-1 [2]) | inhibition zone (IZ) (Trichoderma viride) | MIC (Trichoderma viride) | inhibition zone (IZ) (Penicillium chrysogenum) | MIC (Penicillium chrysogenum) | Activity [3] | inhibition zone (IZ) (Staphylococcus aureus) | MIC (Staphylococcus aureus) | inhibition zone (IZ) (Aspergillus fumigatus) | MIC (Aspergillus fumigatus) | inhibition zone (IZ) (Aspergillus niger) | MIC (Aspergillus niger) | inhibition at 10 µM (THP-1 [4]) | inhibition zone (IZ) (Bacillus subtilis) | MIC (Bacillus subtilis) | inhibition zone (IZ) (Proteus vulgaris) | other results |
| --- | --- | --- | --- | --- | --- | --- | --- | --- | --- | --- | --- | --- | --- | --- | --- | --- | --- | --- | --- | --- | --- |
| COc1cccc(/C(Cl)=C/C=C/C(=O)c2c(O)cc(OC)cc2OC)c1 | 14 mm | 50 µg/mL (≈ 133 µM) | 13 mm | 10 mm | 11% | 16 mm | 50 µg/mL (≈ 133 µM) | 17 mm | 25 µg/mL (≈ 66.7 µM) | Non-toxic | 15 mm | 50 µg/mL (≈ 133 µM) | 16 mm | 50 µg/mL (≈ 133 µM) | 16 mm | 50 µg/mL (≈ 133 µM) | 39% |  |  |  |  |
| COc1cc(O)c(C(=O)/C=C/C=C(\Cl)c2ccccc2Cl)c(OC)c1 | 18 mm | 25 µg/mL (≈ 65.9 µM) |  | 14 mm | 17% | 14 mm | 50 µg/mL (≈ 132 µM) | 16 mm | 50 µg/mL (≈ 132 µM) | Non-toxic | 16 mm | 50 µg/mL (≈ 132 µM) | 14 mm | 50 µg/mL (≈ 132 µM) | 16 mm | 50 µg/mL (≈ 132 µM) | 43% | 16 mm | 50 µg/mL (≈ 132 µM) | 20 mm | MIC (Escherichia coli): 50 µg/mL (≈ 132 µM); MIC (Proteus vulgaris): 25 µg/mL (≈ 65.9 µM); MIC (Candida albicans [5]): inactive |
| OC(Cn1cncn1)(Cn1cncn1)c1ccc(F)cc1F [FLUCONAZOLE] |  |  | 18 mm |  |  | 22 mm | 25 µg/mL (≈ 81.6 µM) | 22 mm | 25 µg/mL (≈ 81.6 µM) |  |  |  | 20 mm | 25 µg/mL (≈ 81.6 µM) | 20 mm | 25 µg/mL (≈ 81.6 µM) |  |  |  |  | MIC (Candida albicans [1]): 25 µg/mL (≈ 81.6 µM) |
| COc1cc(O)c(C(=O)/C=C/C=C(\Cl)c2ccc(Cl)cc2Cl)c(OC)c1 | 15 mm | 50 µg/mL (≈ 121 µM) | 10 mm | 14 mm | 0% | 18 mm | 25 µg/mL (≈ 60.4 µM) | 17 mm | 25 µg/mL (≈ 60.4 µM) | Non-toxic | 19 mm | 25 µg/mL (≈ 60.4 µM) | 17 mm | 50 µg/mL (≈ 121 µM) | 10 mm |  | 67% | 17 mm | 50 µg/mL (≈ 121 µM) | 19 mm | MIC (Escherichia coli): 50 µg/mL (≈ 121 µM); MIC (Proteus vulgaris): 25 µg/mL (≈ 60.4 µM) |
| COc1cc(O)c(C(=O)/C=C/C=C(\Cl)c2ccc(Br)cc2)c(OC)c1 | 20 mm | 25 µg/mL (≈ 59 µM) | 14 mm | 15 mm | 8% | 18 mm | 25 µg/mL (≈ 59 µM) | 18 mm | 25 µg/mL (≈ 59 µM) | Non-toxic | 14 mm | 50 µg/mL (≈ 118 µM) | 20 mm | 25 µg/mL (≈ 59 µM) | 14 mm | 50 µg/mL (≈ 118 µM) | 58% | 18 mm | 25 µg/mL (≈ 59 µM) | 12 mm | MIC (Candida albicans [1]): 25 µg/mL (≈ 59 µM); MIC (Escherichia coli): 50 µg/mL (≈ 118 µM) |
| CC1(C)S[C@@H]2[C@H](NC(=O)Cc3ccccc3)C(=O)N2[C@H]1C(=O)O [PENICILLIN G] | 21 mm | 25 µg/mL (≈ 74.8 µM) |  | 18 mm |  |  |  |  |  | Non-toxic | 20 mm | 25 µg/mL (≈ 74.8 µM) |  |  |  |  |  | 22 mm | 25 µg/mL (≈ 74.8 µM) | 22 mm | MIC (Escherichia coli): 25 µg/mL (≈ 74.8 µM); MIC (Proteus vulgaris): 25 µg/mL (≈ 74.8 µM) |
| COc1cc(O)c(C(=O)/C=C/C=C(\Cl)c2ccc(F)cc2)c(OC)c1 | 14 mm | 50 µg/mL (≈ 138 µM) | 10 mm | 16 mm | 16% | 16 mm | 50 µg/mL (≈ 138 µM) | 14 mm | 50 µg/mL (≈ 138 µM) | Non-toxic | 14 mm | 50 µg/mL (≈ 138 µM) | 14 mm | 50 µg/mL (≈ 138 µM) | 17 mm | 25 µg/mL (≈ 68.9 µM) | 83% | 22 mm | 25 µg/mL (≈ 68.9 µM) | 18 mm | MIC (Escherichia coli): 50 µg/mL (≈ 138 µM); MIC (Proteus vulgaris): 25 µg/mL (≈ 68.9 µM) |
| C[C@@H]1C[C@H]2[C@@H]3CCC4=CC(=O)C=C[C@]4(C)[C@@]3(F)[C@@H](O)C[C@]2(C)[C@@]1(O)C(=O)CO [DEXAMETHASONE] |  |  |  |  | 69% |  |  |  |  | Non-toxic |  |  |  |  |  |  | 90% |  |  |  |  |
| GENTAMICIN [listing 1 of 2 here] | 22 mm |  |  |  |  |  |  |  |  |  |  |  |  |  |  |  |  | 24 mm |  | 18 mm |  |
| GENTAMICIN [listing 2 of 2 here] |  |  |  |  |  |  |  |  |  | Non-toxic |  |  |  |  |  |  |  |  |  |  |  |
| COc1cc(O)c(C(=O)/C=C/C=C(\Cl)c2ccc(Cl)cc2)c(OC)c1 | 18 mm | 25 µg/mL (≈ 65.9 µM) | 12 mm | 15 mm | 13% | 15 mm | 50 µg/mL (≈ 132 µM) | 12 mm |  | Non-toxic | 18 mm | 25 µg/mL (≈ 65.9 µM) | 17 mm | 25 µg/mL (≈ 65.9 µM) | 16 mm | 50 µg/mL (≈ 132 µM) | 74% | 20 mm | 25 µg/mL (≈ 65.9 µM) | 15 mm | MIC (Escherichia coli): 50 µg/mL (≈ 132 µM); MIC (Proteus vulgaris): 50 µg/mL (≈ 132 µM) |
